The list is not random: actives were taken first. Their share in the collection is about 3.4%.
CHT PAM: CHT positive allosteric modulators, primary screen, cell-based, membrane potential dye, choline EC20. High affinity choline transporter 1 (Homo sapiens), Q9GZV3. AID 488977, 2010. CHT-expressing cells; stronger effect = higher value; LV-AA mutant CHT in HEK293 cells. B-score at 10 µM. 310,000 tested, 0.49% active;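 active means initial fluorescence not abnormally high and integrated response B-score, plate-corrected, over 3 SD above library mean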
VIM-2 inhibitor: VIM-2 metallo-beta-lactamase inhibitors, primary screen, biochemical, epi-absorbance readout, Pseudomonas aeruginosa enzyme; 290,000 tested, 0.89% active; purified VIM-2, nitrocefin hydrolysis, epi-absorbance fluorescence; inhibition, % at 5.6 µM;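 active means inhibition above the mean of all tested compounds plus 3 SD, cutoff set per screening run, cut at about 7.5% in these data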;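 further: red hydrolysis product quenches plate fluorescence so inhibitors raise well fluorescence; 0% = enzyme with DMSO and 100% = DMSO without enzyme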
ANO1 block: TMEM16A chloride channel inhibitors, primary screen, cell-based, HTS; normalized B-score (activity score, 25-100; higher = stronger inhibition) at 10 µM; HEK293 TMEM16A/YFP iodide influx fluorescence, ionomycin; Anoctamin-1 (Mus musculus), Q8BHY3; 310,000 tested, 1.2% active;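 active means ratio plate-corrected score three or more library SD toward inhibition, starting fluorescence score within five deviations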;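 further: score derived from kinetic fluorescence span divided by baseline fluorescence per well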
Target sequence (Q8BHY3 whole entry, looked up): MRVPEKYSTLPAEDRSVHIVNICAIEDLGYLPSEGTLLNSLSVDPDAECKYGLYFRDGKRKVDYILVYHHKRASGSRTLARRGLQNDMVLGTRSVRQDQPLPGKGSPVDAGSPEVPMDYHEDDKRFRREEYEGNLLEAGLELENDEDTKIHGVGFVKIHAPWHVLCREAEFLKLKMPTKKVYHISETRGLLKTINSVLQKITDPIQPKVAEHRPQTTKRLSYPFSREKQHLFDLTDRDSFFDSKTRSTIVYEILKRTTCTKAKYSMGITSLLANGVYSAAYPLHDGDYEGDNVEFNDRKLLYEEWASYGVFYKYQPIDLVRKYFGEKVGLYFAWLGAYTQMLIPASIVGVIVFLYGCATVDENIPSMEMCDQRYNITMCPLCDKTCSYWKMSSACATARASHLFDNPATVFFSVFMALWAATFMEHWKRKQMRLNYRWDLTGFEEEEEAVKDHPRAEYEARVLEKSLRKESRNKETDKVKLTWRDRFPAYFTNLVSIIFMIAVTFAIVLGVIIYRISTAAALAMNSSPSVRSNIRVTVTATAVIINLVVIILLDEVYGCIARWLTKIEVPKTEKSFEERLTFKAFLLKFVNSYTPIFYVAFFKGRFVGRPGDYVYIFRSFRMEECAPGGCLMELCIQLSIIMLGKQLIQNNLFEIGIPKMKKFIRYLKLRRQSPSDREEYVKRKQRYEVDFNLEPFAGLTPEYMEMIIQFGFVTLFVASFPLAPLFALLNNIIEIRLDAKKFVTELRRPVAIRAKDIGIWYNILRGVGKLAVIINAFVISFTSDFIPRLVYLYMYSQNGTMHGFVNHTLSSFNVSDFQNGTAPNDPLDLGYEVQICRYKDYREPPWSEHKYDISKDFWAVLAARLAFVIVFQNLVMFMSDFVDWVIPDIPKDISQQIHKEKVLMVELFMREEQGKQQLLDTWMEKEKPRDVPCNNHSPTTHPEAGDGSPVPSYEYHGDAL
CHT block: inhibitors of human choline transporter CHT; High affinity choline transporter 1 (Homo sapiens), Q9GZV3; CHT-expressing cells, membrane potential dye, choline response; stronger effect = lower value; B-score at 10 µM; 310,000 tested, 0.86% active; AID 488975, 2010;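 active means B-score over 3 SD under the library average, and starting fluorescence ratio not unusually high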;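 further: choline stimulus applied at its EC90 after an EC20 pre-addition; B-score computed on integrated fluorescence ratio after choline addition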
IMP-1 inhibitor: IMP-1 metallo-beta-lactamase inhibitors, primary screen, biochemical, epi-absorbance readout, Pseudomonas aeruginosa enzyme | purified IMP-1, nitrocefin hydrolysis, epi-absorbance fluorescence | inhibition, % at 5.6 µM | 290,000 tested, 0.45% active;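 active means inhibition above the mean plus 3 SD of all compounds in the same screening run, cut at about 4.5% in these data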;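 further: 0% = IMP-1 with DMSO and 100% = DMSO wells lacking enzyme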
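Assay system: purified recombinant IMP-1 beta-lactamase. Input: IMP-1 0.2 nM before substrate addition. Buffer or medium: Zinc- and detergent-supplemented HEPES buffer, pH 7.1. Schedule: 25 °C, 15 min preincubation, 25 min reaction. Signal: Epi-absorbance fluorescence, 480 nm excitation, 530 nm emission. Evaluation: percent inhibition from optical density relative to buffer-blank wells.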
TMEM16A act: TMEM16A chloride channel activators or potentiators, primary screen, cell-based, HTS | Anoctamin-1 (Mus musculus), Q8BHY3 | HEK293 TMEM16A/YFP-H148Q/I152L, iodide quench fluorescence; stronger effect = lower value | B-score at 10 µM | 340,000 tested, 0.3% active;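 active means fluorescence-ratio B-score plate-corrected deviation score at least 3 library SD below zero, with starting fluorescence score within 5 deviations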;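 further: channel opened by trigger with iodide after compound preincubation; score built on the fluorescence ratio of max minus min over baseline; more negative score means more quench and so TMEM16A activation or potentiation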
CHT activ conf: CHT activators, confirmation, cell-based, membrane potential dye, duplicate; shares compounds with CHT PAM; CHT-expressing cells, membrane potential dye fluorescence (FDSS); % of choline EC20–EC90 response window; HEK293 expressing CHT LV-AA mutant; choline added at its EC20; activation, % at 10 µM; 2,500 tested, 91% active; AID 504833, 2011;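 active means primary screen active, with duplicate mean activation above negative control mean plus 3 SD, cut at about 11% in these data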
HEK293 MP dye: membrane potential response in parental HEK293 cells, counter-screen for CHT activator project, cell-based, membrane potential dye; 2,500 tested, 62% active; membrane potential dye fluorescence (FDSS); measured after EC20 choline addition; ratio readout change at 10 µM, hits read low; shares compounds with CHT PAM; AID 623908, 2012;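 active means duplicate-averaged ratio beyond 3 SD from buffer wells, up or down, though filed actives are nearly all decreases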
An asterisk follows results filed as active; i = inactive; x = not tested or not shown.

SMILES	CHT PAM	VIM-2 inhibitor	ANO1 block	CHT block	IMP-1 inhibitor	TMEM16A act	CHT activ conf	HEK293 MP dye
Cc1ccc(C)c(S(=O)(=O)N2CCN(C(=O)c3sccc3C)CC2)c1	i	x	i	i	x	i	x	x
Cc1ccc([N+](=O)[O-])cc1N=Nc1c(C)[nH]n(C(N)=S)c1=O	i	-3	i	i	-3	i	x	x
CCn1c2ccccc2c2nn(C)c(=N)nc21	7.2*	-2	i	i	-2	i	66*	-70*
CS(=O)(=O)Cc1ccc(C(=O)N2CCN(C(=O)c3cccs3)CC2)cc1	x	x	x	x	x	i	x	x
CCOCCCNC(=O)c1ccc(N2CCCC2)c(NS(=O)(=O)c2ccc(C)cc2)c1	i	-1	i	i	-1	i	x	x
CCCSc1nc2cc(OC)c(OC)cc2c(=N)n1CCCN1CCOCC1	6.5*	4	i	i	0	i	53*	-40*
CCN(CC)CCn1c(=N)n(CC(O)COc2cccc(C)c2)c2ccccc21 (configuration not stated)	6.4*	-1	i	i	-4	i	54*	i
COc1ccc(C(=O)C(O)C(c2ccc(C)cc2)N2CCOCC2)cc1OC (configuration not stated)	i	-2	i	i	-4	i	x	x
Cc1cnc(NC(=O)CCCSc2nc3ccccc3s2)s1	i	-2	i	i	-4	i	x	x
COc1cc(-c2nnc(-c3cccnc3)o2)cc(OC)c1OC	i	0	i	i	0	i	x	x
O=S(=O)(c1ccc(NC(=S)Nc2ccccc2)cc1)N1CCOCC1	i	-3	i	i	-1	i	x	x
Cc1cc(N2CCN(C3CCCC3)CC2)n2c(nc3ccccc32)c1C#N	7.1*	6	i	i	0	i	3	i
CCN(CC)CCOC(=O)c1ccc(N/C=C(/C#N)c2nc(-c3ccc(OC)cc3)cs2)cc1	i	-2	i	i	1	i	x	x
C=CCn1c(-c2cccc3ccccc23)n[nH]c1=S	i	-5	i	i	-5	i	x	x
CCCCC(=O)Nc1ccccc1N1CCN(c2ccccc2)CC1	i	0	i	i	-2	i	22*	i
CC(C)C[C@H]1CN=C(Nc2ccccc2)N1CC1CCC(C(C)(C)C)CC1 (some centres not stated)	29*	x	100*	i	x	i	59*	i
CC(=O)NCCNC(=O)CCNC(=O)c1ccc(Cl)cc1	i	-2	i	i	2	i	x	x
CCCn1c(SCC(=O)c2cc(C)n(-c3cc(C)on3)c2C)n[nH]c1=O	x	x	x	x	x	i	x	x
N#CC(C#N)=c1ccc2c(c1)NC1(CCCCC1)N=2	6.4*	-2	i	i	-5	i	51*	-64*
CCCCN(C)C(=O)CCC(=O)Nc1ccc2nc(N3CCOCC3)cc(C)c2c1	7.7*	1	i	i	-3	i	48*	-34*
CCN(c1cccc(C)c1)S(=O)(=O)c1ccc(-c2ccc(=O)[nH]n2)o1	i	3	i	i	1	i	x	x
Cc1ccc(C(=O)Nc2nnc(C)s2)cc1	i	-3	i	i	-2	i	x	x
